Consider 10 compounds from ChEMBL document CHEMBL2157885, “Synthesis of 1,5-diarylhaloimidazole analogs and their inhibitory activities against PGE₂ production from LPS-treated RAW 264.7 cells” (Bioorg Med Chem, 2012).

Data set [1] relates to RAW264.7. Kind of data set: Cytotoxicity against mouse RAW264.7 cells by MTT assay. Format: cell-based. The method in brief:
(§1)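 Viability of ATCC RAW 264.7 cells, grown in DMEM with 10% FBS and 1% antibiotics at 37 °C under 5% CO₂, read by MTT assay with or without LPS at the compound concentrations used for the PGE₂ assay.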

Data set [2] can be described thus: Dissociation constant, pKa of the compound. The format is physicochemical.
Data set [3] concerns the target T1, Prostaglandin G/H synthase 2 (Mus musculus, UniProt Q05769).
T1 sequence (Q05769 whole entry): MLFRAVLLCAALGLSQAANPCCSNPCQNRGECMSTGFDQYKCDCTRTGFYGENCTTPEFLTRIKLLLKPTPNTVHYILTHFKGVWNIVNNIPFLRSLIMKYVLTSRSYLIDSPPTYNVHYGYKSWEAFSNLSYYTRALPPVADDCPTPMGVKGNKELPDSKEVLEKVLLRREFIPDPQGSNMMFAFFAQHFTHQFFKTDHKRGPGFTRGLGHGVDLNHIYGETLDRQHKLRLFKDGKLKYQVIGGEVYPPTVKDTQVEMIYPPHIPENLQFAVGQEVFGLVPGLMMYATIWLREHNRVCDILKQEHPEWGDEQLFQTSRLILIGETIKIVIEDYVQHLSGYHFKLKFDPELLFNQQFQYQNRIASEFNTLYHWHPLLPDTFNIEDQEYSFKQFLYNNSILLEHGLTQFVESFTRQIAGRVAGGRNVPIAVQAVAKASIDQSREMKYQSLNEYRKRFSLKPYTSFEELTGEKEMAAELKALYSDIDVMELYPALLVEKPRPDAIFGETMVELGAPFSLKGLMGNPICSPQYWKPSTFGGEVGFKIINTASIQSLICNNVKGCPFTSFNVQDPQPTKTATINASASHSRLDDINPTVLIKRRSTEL
Put plainly: Inhibition of COX-2-induced PGE2 production in LPS-stimulated mouse Raw 264.7 cells preincubated for 1 hr before LPS challenge measured after 24 hrs by ELISA. The essentials: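 RAW 264.7 cells (ATCC), cultured in DMEM with 10% FBS and 1% antibiotics at 37 °C under 5% CO₂, seeded at 2 × 10⁵ cells/well. 1 h compound pre-incubation preceded LPS addition and 24 h incubation. Medium PGE₂ quantified by ELISA; IC₅₀ reported from inhibition relative to basal and LPS-only controls.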
On the technique in general: ELISA stands for enzyme-linked immunosorbent assay.

A short description of data set [4]: Lipophilicity, log P of the compound. The format is physicochemical. The settings on record: octanol/water.
In data set [5] the target is T2, Prostaglandin G/H synthase 2 (Mus musculus) (UniProt Q05769).
T2 sequence (whole entry): T1 sequence (Q05769 whole entry)
Put plainly: Inhibition of COX-2-induced PGE2 production in LPS-stimulated mouse Raw 264.7 cells at 10 uM preincubated for 1 hr before LPS challenge measured after 24 hrs by ELISA. The method in brief: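 ATCC RAW 264.7 cells in DMEM with 10% FBS and 1% antibiotics, 37 °C, 5% CO₂, seeded at 2 × 10⁵ cells/well. Compound pre-incubated 1 h, then LPS added, 24 h further. PGE₂ in medium measured by ELISA. % inhibition = 100 × [1 − (treated + LPS − basal)/(LPS only − basal)]. Arithmetic means, n = 3.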

In data set [6] the test system is RAW264.7. Put plainly: Cytotoxicity against LPS-stimulated mouse RAW264.7 cells by MTT assay. The format is cell-based. The method in brief: as §1
On the technique in general: Tetrazolium dyes change colour on reduction, which living cells bring about.

As for `CS(=O)(=O)c1ccc(-c2cnc(Br)n2-c2ccc(F)c(F)c2)cc1`, the Activity result with RAW264.7 [1] and in the data set with RAW264.7 [6] was “Non-toxic” each time. In addition, the pKa (in general, the negative logarithm of the acid dissociation constant) in data set [2] turned out to be 4.05. Besides, 580 nM corresponded to half-maximal inhibition in data set [3] (IC50). Also, the logP – broadly, the decadic logarithm of the partition coefficient of the neutral form, usually between octanol and water – in data set [4] was 3.7. In data set [5], the inhibition (commonly the change of the read-out against control, counted positive when it falls) came out at 99%.

In the case of `CS(=O)(=O)c1ccc(-c2cncn2-c2ccc(F)c(F)c2)cc1`, the Activity result with RAW264.7 [1] and in the data set with RAW264.7 [6] was “Non-toxic” in each case.

As for `CS(=O)(=O)c1ccc(-c2c(Br)nc(Br)n2-c2ccc(F)cc2F)cc1`, the Activity entry with RAW264.7 [1] and with RAW264.7 [6] was “Non-toxic” in each case. In data set [4], this compound gave a logP of 4.64. Moreover, the inhibition in data set [5] turned out to be 15%.

With `CS(=O)(=O)c1ccc(-c2c(Cl)ncn2-c2ccc(F)c(F)c2)cc1`, the Activity entry in the data set with RAW264.7 [1] and with RAW264.7 [6] was “Non-toxic” each time. The compound also registered an inhibition in data set [5] of 56%.

In the case of `CS(=O)(=O)c1ccc(-c2cncn2-c2ccc(F)cc2F)cc1`, the Activity result in the data set on RAW264.7 [1] and in the data set with RAW264.7 [6] was “Non-toxic” in each case. Besides, the IC50 (in general, the midpoint of a concentration-inhibition curve) in data set [3] amounted to 6520 nM. Moreover, the inhibition in data set [5] was 84%.

Consider `CS(=O)(=O)c1ccc(-c2c(Cl)nc(Cl)n2-c2ccc(F)cc2F)cc1`, for which the Activity entry in the data set with RAW264.7 [1] and in the data set on RAW264.7 [6] was “Non-toxic” throughout. In addition, the pKa in data set [2] is 1.07. The same compound had an IC50 in data set [3] of 550 nM. Moreover, in data set [4], the logP worked out at 3.64. The compound also had an inhibition in data set [5] of 98%.

As for `CS(=O)(=O)c1ccc(-c2cnc(I)n2-c2ccc(F)c(F)c2)cc1`, the Activity entry in the data set with RAW264.7 [1] and in the data set on RAW264.7 [6] was “Non-toxic” throughout. The compound further yielded a logP in data set [4] of 3.88. Moreover, the inhibition in data set [5] is 90%.

Regarding `CS(=O)(=O)c1ccc(-c2cnc(Cl)n2-c2ccc(F)cc2F)cc1`, the Activity result in the data set on RAW264.7 [1] and in the data set with RAW264.7 [6] was “Non-toxic” in each case. In data set [5], this compound showed an inhibition of 42%.

As to `CS(=O)(=O)c1ccc(-c2c(Cl)nc(Cl)n2-c2ccc(F)c(F)c2)cc1`, the Activity entry with RAW264.7 [1] and in the data set on RAW264.7 [6] was “Non-toxic” each time. This compound also had a logP in data set [4] of 4.44. This compound also returned an inhibition in data set [5] of 81%.

As for `CS(=O)(=O)c1ccc(-c2c(Br)ncn2-c2ccc(F)c(F)c2)cc1`, the Activity result with RAW264.7 [1] and with RAW264.7 [6] was “Non-toxic” throughout. The compound also returned a log partition coefficient (logP) in data set [4] of 3.72. Also, the inhibition in data set [5] turned out to be 7%.
